Assay results pooled from the literature.
In brackets after ≈: the same amount, converted by molar mass.

CCCCCCC/C=C/C(=O)N1C(=O)/C(=C(\O)C2CCNCC2)C(=O)C1CC(C)C (stereo not shown)
MIC (Proteus vulgaris; microbial growth; ATCC33420): 200 µg/mL (≈ 478 µM)

O=C(O)c1nc2ccccc2c(=O)n1Cc1cn(-c2ccccc2[N+](=O)[O-])nn1
IC50 (Nakaseomyces glabratus; microbial growth, broth dilution; ATCC90030; 24 h): 487 µg/mL

C[C@@H](c1ncncc1F)[C@](O)(Cn1cncn1)c1ccc(F)cc1F
IC50 (Acanthamoeba polyphaga; parasite growth, resazurin; 96 h): 28.9 µM

O=C(O)CN1C(=O)/C(=C/c2ccc(-c3ccc(N(c4ccccc4)c4ccccc4)cc3)c3ccccc23)SC1=S
MBC (Bacillus subtilis; microbial killing, broth dilution; ATCC6633): 1000 µg/mL (≈ 1750 µM)

N#CC(=Cc1cn(-c2ccccc2)nc1-c1ccccc1)C1=NC(=O)CS1
inhibition zone (Bacillus subtilis; microbial growth, well diffusion; 100000 µg/mL): 29 mm

O=C1NC(=S)N/C1=C\c1ccc(-c2ccc(N(c3ccccc3)c3ccccc3)cc2)c2ccccc12
MBC (Bacillus subtilis; microbial killing, broth dilution; ATCC6633): > 1000 µg/mL

CCOC(=O)C=c1[nH]c(=O)c(=Cc2cn(-c3ccccc3)nc2-c2ccccc2)s1
inhibition zone (Bacillus subtilis; microbial growth, well diffusion; 100000 µg/mL): 14 mm

COc1ccc(-n2cc(Cn3c(C(=O)O)nc4ccccc4c3=O)nn2)cc1
IC50 (Nakaseomyces glabratus; microbial growth, broth dilution; ATCC90030; 24 h): 718 µg/mL

CCOC(=O)c1c(N)csc1-c1cn(-c2ccccc2)nc1-c1ccc(C)cc1
MBC (Bacillus subtilis; microbial killing, broth dilution): 0.25 µg/mL (≈ 0.62 µM)

Cc1ccc(-n2cc(Cn3c(C(=O)O)nc4ccccc4c3=O)nn2)cc1
IC50 (Nakaseomyces glabratus; microbial growth, broth dilution; ATCC90030; 24 h): 288 µg/mL

Cc1c(NN=C2SC(CC#N)=NC2=O)c(=O)n(-c2ccccc2)n1C
inhibition zone (Bacillus subtilis; microbial growth, well diffusion; 100000 µg/mL): 14 mm

O=C(O)c1nc2ccccc2c(=O)n1Cc1cn(-c2ccc(F)cc2)nn1
IC50 (Nakaseomyces glabratus; microbial growth, broth dilution; ATCC90030; 24 h): 422 µg/mL

C/C(O)=C1\C(=O)C(CC(C)C)N(C(=O)C=Cc2ccccc2)C1=O (stereo not shown)
MIC (Proteus vulgaris; microbial growth; ATCC33420): > 200 µg/mL

O=C(O)c1nc2ccccc2c(=O)n1Cc1cn(-c2ccc([N+](=O)[O-])cc2)nn1
IC50 (Nakaseomyces glabratus; microbial growth, broth dilution; ATCC90030; 24 h): 432 µg/mL

C[C@@H]1[C@H](O)[C@@H](C)/C=C/C=C/C=C/C=C/C=C/C=C/C=C/[C@H](O[C@@H]2O[C@H](C)[C@@H](O)[C@H](N)[C@@H]2O)C[C@@H]2O[C@](O)(C[C@@H](O)C[C@@H](O)[C@H](O)CC[C@@H](O)C[C@@H](O)CC(=O)O[C@H]1C)C[C@H](O)[C@H]2C(=O)O
IC50 (Cryptococcus neoformans; microbial growth; ATCC90113): 0.26 µM

O=C(O)c1cn(C2CC2)c2cc(N3CCNCC3)c(F)cc2c1=O
MBC (Bacillus subtilis; microbial killing, broth dilution): 0.5 µg/mL (≈ 1.51 µM)

CCCCCCC/C=C/C(=O)N1C(=O)/C(=C(\O)c2ccncc2)C(=O)C1CC(C)C (stereo not shown)
MIC (Proteus vulgaris; microbial growth; ATCC33420): > 200 µg/mL

COc1cccc(-n2cc(Cn3c(C(=O)O)nc4ccccc4c3=O)nn2)c1
IC50 (Nakaseomyces glabratus; microbial growth, broth dilution; ATCC90030; 24 h): 453 µg/mL

Cc1ccc(-c2nn(-c3ccccc3)cc2C=c2sc(=CC#N)[nH]c2=O)cc1
inhibition zone (Bacillus subtilis; microbial growth, well diffusion; 100000 µg/mL): 12 mm
